Laboratory results from ChEMBL document CHEMBL1926614, “Substituted thiazoles V. synthesis and antitumor activity of novel thiazolo[2,3-b]quinazoline and pyrido[4,3-d]thiazolo[3,2-a]pyrimidine analogues” (2012).

Experiments:
Format in all cases: functional
UACC-257 = experiment: Growth inhibition of human UACC257 cells at 10 uM after 48 hrs by coulter counting; details: UACC-257, 48 h, read-out: GI
Procedure, shortened: (§1)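 Single-dose screen in the NCI 60 human tumor cell line panel (nine subpanels). Compounds dissolved in DMSO and diluted in phosphate buffered saline, keeping final DMSO below 1%. Added in duplicate wells to cells at 6 × 10⁴ cells/ml. Controls held PBS and DMSO at matching dilutions. Incubated at 37 °C, humidified, 5% CO₂. Reported as percent growth of treated cells.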

UACC-62 = experiment: Growth inhibition of human UACC62 cells at 10 uM after 48 hrs by coulter counting; details: UACC-62, 48 h, read-out: GI; procedure, shortened: as §1
SF-539 = experiment: Growth inhibition of human SF539 cells at 10 uM after 48 hrs by coulter counting; details: SF-539, 48 h, read-out: GI
Procedure, shortened: (§2)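 Single-dose primary screen across the full NCI 60-cell-line panel. Stocks were made in DMSO and diluted in PBS to a final DMSO below 1%. Cultures at 6 × 10⁴ cells/ml were run in duplicate wells alongside PBS/DMSO vehicle controls at 37 °C in humidified 5% CO₂. Data were expressed as percent growth of treated cells.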

CCRF-CEM = experiment: Growth inhibition of human CCRF-CEM cells at 10 uM after 48 hrs by coulter counting; details: read-out: GI; procedure, shortened: as §2
HL-60(TB) = experiment: Growth inhibition of human HL-60(TB) cells at 10 uM after 48 hrs by coulter counting; details: HL-60, 48 h, read-out: GI
Procedure, shortened: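 Test compound was dissolved in DMSO and diluted in phosphate-buffered saline to a final DMSO level below 1%. Dilutions were plated in duplicate with cell culture at 6 × 10⁴ cells/ml. Vehicle controls held PBS and DMSO at matching dilutions. Incubation was at 37 °C, humidified, under 5% CO₂. Data were reported as percent growth of treated cells.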

K562 = experiment: Growth inhibition of human K562 cells at 10 uM after 48 hrs by coulter counting; details: K562, 48 h, read-out: GI; procedure, shortened: as §2
MOLT-4 = experiment: Growth inhibition of human MOLT4 cells at 10 uM after 48 hrs by coulter counting; details: MOLT-4, 48 h, read-out: GI; procedure, shortened: as §2
RPMI-8226 = experiment: Growth inhibition of human RPMI8226 cells at 10 uM after 48 hrs by coulter counting; details: RPMI-8226, 48 h, read-out: GI; procedure, shortened: as §2
A549 = experiment: Growth inhibition of human A549 cells at 10 uM after 48 hrs by coulter counting; details: A549, 48 h, read-out: GI; procedure, shortened: as §2
EKVX = experiment: Growth inhibition of human EKVX cells at 10 uM after 48 hrs by coulter counting; details: read-out: GI; procedure, shortened: as §2
HOP-62 = experiment: Growth inhibition of human HOP62 cells at 10 uM after 48 hrs by coulter counting; details: HOP-62, 48 h, read-out: GI; procedure, shortened: as §2
NCI-H226 = experiment: Growth inhibition of human NCI-H226 cells at 10 uM after 48 hrs by coulter counting; details: NCI-H226, 48 h, read-out: GI; procedure, shortened: as §2
NCI-H23 = experiment: Growth inhibition of human NCI-H23 cells at 10 uM after 48 hrs by coulter counting; details: NCI-H23, 48 h, read-out: GI; procedure, shortened: as §2
[1] = Growth inhibition of human NCI-322M cells at 10 uM after 48 hrs by coulter counting; details: read-out: GI; procedure, shortened: as §2
NCI-H460 = experiment: Growth inhibition of human NCI-H460 cells at 10 uM after 48 hrs by coulter counting; details: NCI-H460, 48 h, read-out: GI; procedure, shortened: as §2
NCI-H522 = experiment: Growth inhibition of human NCI-H522 cells at 10 uM after 48 hrs by coulter counting; details: NCI-H522, 48 h, read-out: GI; procedure, shortened: as §2
HCT-116 = experiment: Growth inhibition of human HCT116 cells at 10 uM after 48 hrs by coulter counting; details: HCT-116, 48 h, read-out: GI; procedure, shortened: as §2
HCC 2998 = experiment: Growth inhibition of human HCC2998 cells at 10 uM after 48 hrs by coulter counting; details: HCC 2998, 48 h, read-out: GI; procedure, shortened: as §2
HT-29 = experiment: Growth inhibition of human HT-29 cells at 10 uM after 48 hrs by coulter counting; details: HT-29, 48 h, read-out: GI; procedure, shortened: as §2
KM12 = experiment: Growth inhibition of human KM12 cells at 10 uM after 48 hrs by coulter counting; details: KM12, 48 h, read-out: GI; procedure, shortened: as §2
SF-268 = experiment: Growth inhibition of human SF268 cells at 10 uM after 48 hrs by coulter counting; details: SF-268, 48 h, read-out: GI; procedure, shortened: as §2
SF-295 = experiment: Growth inhibition of human SF295 cells at 10 uM after 48 hrs by coulter counting; details: SF-295, 48 h, read-out: GI; procedure, shortened: as §2
SNB-19 = experiment: Growth inhibition of human SNB19 cells at 10 uM after 48 hrs by coulter counting; details: SNB-19, 48 h, read-out: GI; procedure, shortened: as §2
SNB-75 = experiment: Growth inhibition of human SNB75 cells at 10 uM after 48 hrs by coulter counting; details: SNB-75, 48 h, read-out: GI; procedure, shortened: as §2
U-251 = experiment: Growth inhibition of human U251 cells at 10 uM after 48 hrs by coulter counting; details: U-251, 48 h, read-out: GI; procedure, shortened: as §1
LOX IMVI = experiment: Growth inhibition of human LOXIMVI cells at 10 uM after 48 hrs by coulter counting; details: read-out: GI; procedure, shortened: as §2
M14 = experiment: Growth inhibition of human M14 cells at 10 uM after 48 hrs by coulter counting; details: M14, 48 h, read-out: GI; procedure, shortened: as §2
MDA-MB-435 = experiment: Growth inhibition of human MDA-MB-435 cells at 10 uM after 48 hrs by coulter counting; details: MDA-MB-435, 48 h, read-out: GI; procedure, shortened: as §2
SK-MEL-2 = experiment: Growth inhibition of human SK-MEL-2 cells at 10 uM after 48 hrs by coulter counting; details: SK-MEL-2, 48 h, read-out: GI; procedure, shortened: as §2
SK-MEL-28 = experiment: Growth inhibition of human SK-MEL-28 cells at 10 uM after 48 hrs by coulter counting; details: SK-MEL-28, 48 h, read-out: GI; procedure, shortened: as §2
SK-MEL-5 = experiment: Growth inhibition of human SK-MEL-5 cells at 10 uM after 48 hrs by coulter counting; details: SK-MEL-5, 48 h, read-out: GI; procedure, shortened: as §2
IGROV-1 = experiment: Growth inhibition of human IGROV1 cells at 10 uM after 48 hrs by coulter counting; details: IGROV-1, 48 h, read-out: GI; procedure, shortened: as §2
OVCAR-4 = experiment: Growth inhibition of human OVCAR4 cells at 10 uM after 48 hrs by coulter counting; details: OVCAR-4, 48 h, read-out: GI; procedure, shortened: as §2
NCI/ADR-RES = experiment: Growth inhibition of human NCI/ADR-RES cells at 10 uM after 48 hrs by coulter counting; details: read-out: GI; procedure, shortened: as §2
A498 = experiment: Growth inhibition of human A498 cells at 10 uM after 48 hrs by coulter counting; details: A498, 48 h, read-out: GI; procedure, shortened: as §2
ACHN = experiment: Growth inhibition of human ACHN cells at 10 uM after 48 hrs by coulter counting; details: read-out: GI; procedure, shortened: as §2
CAKI-1 = experiment: Growth inhibition of human Caki1 cells at 10 uM after 48 hrs by coulter counting; details: CAKI-1, 48 h, read-out: GI; procedure, shortened: as §2
UO-31 = experiment: Growth inhibition of human UO31 cells at 10 uM after 48 hrs by coulter counting; details: UO-31, 48 h, read-out: GI; procedure, shortened: as §1
DU-145 = experiment: Growth inhibition of human DU145 cells at 10 uM after 48 hrs by coulter counting; details: DU-145, 48 h, read-out: GI; procedure, shortened: as §2
MCF7 = experiment: Growth inhibition of human MCF7 cells at 10 uM after 48 hrs by coulter counting; details: MCF7, 48 h, read-out: GI; procedure, shortened: as §2
BT-549 = experiment: Growth inhibition of human BT549 cells at 10 uM after 48 hrs by coulter counting; details: BT-549, 48 h, read-out: GI; procedure, shortened: as §2
T47D = experiment: Growth inhibition of human T47D cells at 10 uM after 48 hrs by coulter counting; details: read-out: GI; procedure, shortened: as §1

Structure (SMILES): C1=CN2C(=NC3=C(CCC/C3=C\c3ccccc3)C2c2ccccc2)S1 (configuration not stated)
- inhibition of growth at 10 µM (UACC-257): > 10%
- inhibition of growth at 10 µM (UACC-62): > 10%
- inhibition of growth at 10 µM (SF-539): > 10%
- inhibition of growth at 10 µM (CCRF-CEM): > 10%
- inhibition of growth at 10 µM (HL-60(TB)): > 10%
- inhibition of growth at 10 µM (K562): > 10%
- inhibition of growth at 10 µM (MOLT-4): > 10%
- inhibition of growth at 10 µM (RPMI-8226): > 10%
- inhibition of growth at 10 µM (A549): > 10%
- inhibition of growth at 10 µM (EKVX): > 10%
- inhibition of growth at 10 µM (HOP-62): > 10%
- inhibition of growth at 10 µM (NCI-H226): > 10%
- inhibition of growth at 10 µM (NCI-H23): > 10%
- inhibition of growth at 10 µM [1]: > 10%
- inhibition of growth at 10 µM (NCI-H460): > 10%
- inhibition of growth at 10 µM (NCI-H522): > 10%
- inhibition of growth at 10 µM (HCT-116): > 10%
- inhibition of growth at 10 µM (HCC 2998): > 10%
- inhibition of growth at 10 µM (HT-29): > 10%
- inhibition of growth at 10 µM (KM12): > 10%
- inhibition of growth at 10 µM (SF-268): > 10%
- inhibition of growth at 10 µM (SF-295): > 10%
- inhibition of growth at 10 µM (SNB-19): > 10%
- inhibition of growth at 10 µM (SNB-75): > 10%
- inhibition of growth at 10 µM (U-251): > 10%
- inhibition of growth at 10 µM (LOX IMVI): > 10%
- inhibition of growth at 10 µM (M14): > 10%
- inhibition of growth at 10 µM (MDA-MB-435): > 10%
- inhibition of growth at 10 µM (SK-MEL-2): > 10%
- inhibition of growth at 10 µM (SK-MEL-28): > 10%
- inhibition of growth at 10 µM (SK-MEL-5): > 10%
- inhibition of growth at 10 µM (IGROV-1): > 10%
- inhibition of growth at 10 µM (OVCAR-4): > 10%
- inhibition of growth at 10 µM (NCI/ADR-RES): > 10%
- inhibition of growth at 10 µM (A498): > 10%
- inhibition of growth at 10 µM (ACHN): > 10%
- inhibition of growth at 10 µM (CAKI-1): > 10%
- inhibition of growth at 10 µM (UO-31): 21.4%
- inhibition of growth at 10 µM (DU-145): > 10%
- inhibition of growth at 10 µM (MCF7): > 10%
- inhibition of growth at 10 µM (BT-549): > 10%
- inhibition of growth at 10 µM (T47D): > 10%
